The results in this text go back to ChEMBL document CHEMBL3286182, “4-aminoquinolone piperidine amides: noncovalent inhibitors of DprE1 with long residence time and potent antimycobacterial activity” (J Med Chem, 2014).

In assay [1] the test system is Mycobacterium tuberculosis. Briefly: Antimycobacterial activity against Mycobacterium tuberculosis H37Rv after 5 days by standard microdilution method. Type of assay: functional. The following applies: 120 h. Background: Dilution methods test growth across graded concentrations, often in twofold steps.
The test system of assay [2] is Mycobacterium tuberculosis. In words: Antimycobacterial activity against Mycobacterium tuberculosis over expressing InhA after 5 days by standard microdilution method. The following applies: 120 h. Type of assay: functional.
For assay [3], the system named is Mycobacterium tuberculosis. Briefly: Antimycobacterial activity against Mycobacterium tuberculosis over expressing DprE1 after 5 days by standard microdilution method. The following applies: 120 h. Type of assay: functional.
Assay [4] concerns Mycobacterium tuberculosis. Briefly: Antimycobacterial activity against Mycobacterium tuberculosis over expressing PimA after 5 days by standard microdilution method. Format: functional. The following applies: 120 h.
Assay [5] concerns Mycobacterium tuberculosis. In words: Antimycobacterial activity against Mycobacterium tuberculosis over expressing TopA after 5 days by standard microdilution method. The following applies: 120 h. Format: functional.
Assay [6] has as its system Klebsiella pneumoniae. Briefly: Antimicrobial activity against Klebsiella pneumoniae ARC1865 at 100 uM. Type of assay: functional, organism-based. In short, it runs like this:
(§1)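 Nonmycobacterial panel of Candida albicans, Gram-negative and Gram-positive pathogens.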

Assay [7] deals with Haemophilus influenzae. In words: Antimicrobial activity against Haemophilus influenzae ARC446 at 100 uM. Format: functional, organism-based. In short, it runs like this:
as §1

Assay [8] in a line: Inhibition of Mycobacterium smegmatis recombinant DprE1 using farnesylphosphoryl-beta-D-ribofuranose as substrate assessed as conversion of amplex red to resorufin after 30 mins. Further details: species or system Mycolicibacterium smegmatis. In outline:
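Msm DprE1 (thioredoxin-6His fusion of Msm Rv3790) at 75 nM, preincubated 30 min with 10 μM FAD. Buffer: 50 mM glycylglycine pH 8.5, 200 mM potassium glutamate, 0.002% Brij-35, 2% DMSO, 25 °C. Started with 300 μM farnesylphosphoryl-β-D-ribofuranose, 0.01 mg/mL HRP and 50 μM Amplex Red.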

Assay [9] deals with Mycolicibacterium smegmatis. In words: Antimicrobial activity against Mycobacterium smegmatis ATCC 607 at 100 uM. Type of assay: functional, organism-based.
Assay [10] concerns Streptococcus pneumoniae. In words: Antimicrobial activity against Streptococcus pneumoniae ARC548 at 100 uM. Type of assay: functional, organism-based. In short, it runs like this: as §1
Assay [11] has as its system Staphylococcus aureus. Briefly: Antimicrobial activity against Staphylococcus aureus ARC517 at 100 uM. Format: functional, organism-based. In outline:
as §1

The test system of assay [12] is Candida albicans. Briefly: Antimicrobial activity against Candida albicans ARC527 at 100 uM. Type of assay: functional, organism-based. In short, it runs like this: as §1
Assay [13] has as its system Haemophilus influenzae. In words: Antimicrobial activity against Haemophilus influenzae ARC158 at 100 uM. Type of assay: functional, organism-based. In short, it runs like this: as §1
The subject of assay [14] is Mycolicibacterium smegmatis. In words: Antimicrobial activity against Mycobacterium smegmatis mc2155 at 100 uM. Format: functional, organism-based. The following applies: str. MC2 155.
The subject of assay [15] is Escherichia coli. Briefly: Antimicrobial activity against Escherichia coli ARC524 at 100 uM. Format: functional, organism-based. In short, it runs like this:
as §1

For assay [16], the system named is Pseudomonas aeruginosa. Briefly: Antimicrobial activity against Pseudomonas aeruginosa ARC545 at 100 uM. Type of assay: functional, organism-based. In short, it runs like this: as §1
Assay [17] concerns Pseudomonas aeruginosa. In words: Antimicrobial activity against Pseudomonas aeruginosa ARC546 at 100 uM. Format: functional, organism-based. In outline:
as §1

Assay [18] deals with Mycobacterium tuberculosis. In words: Antimycobacterial activity against Mycobacterium tuberculosis H37Rv under hypoxic condition after 6 days by resazurin assay. Format: functional.
Assay [19] has as its system Escherichia coli. In words: Antimicrobial activity against Escherichia coli ARC523 at 100 uM. Format: functional, organism-based. In outline: as §1
Assay [20] is described as follows: Inhibition of Mycobacterium smegmatis DprE1 Y321H mutant using farnesylphosphoryl-beta-D-ribofuranose as substrate assessed as conversion of amplex red to resorufin after 30 mins. Further details: species or system Mycolicibacterium smegmatis. In short, it runs like this: (§2)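 Recombinant M. smegmatis DprE1 (thioredoxin-6His fusion), wild type or Y321H, 75 nM. Enzyme was preincubated 30 min in FAD assay mix: 50 mM glycylglycine pH 8.5, 200 mM potassium glutamate, 10 μM FAD, 0.002% Brij-35, 2% DMSO. Reaction was started with 300 μM farnesylphosphoryl-β-D-ribofuranose, 0.01 mg/mL HRP and 50 μM amplex red at 25 °C.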

Assay [21] deals with Mycolicibacterium smegmatis. Briefly: Ratio of IC50 for Mycobacterium smegmatis DprE1 Y321H mutant to IC50 for Mycobacterium smegmatis recombinant wild type DprE1. In short, it runs like this:
as §2

In brackets after ≈: the same amount, converted by molar mass. Activity calls are given as the source filed them. No cut-off for these calls is given here.

One may read the MIC as the lowest concentration found to suppress growth. The low end stands for inhibition by little substance, the high end for a need for much substance. Take `COc1nc2ccc(Br)cc2cc1[C@@H](c1ccccc1)[C@@](O)(CCN(C)C)c1cccc2ccccc12` [BEDAQUILINE]: the MIC in assay [1] amounted to 0.78 µM (≈ 0.433 µg/mL); in assay [2], 1.6 µM (≈ 0.889 µg/mL); in assay [3] it was 1.6 µM (≈ 0.889 µg/mL); in assay [4], 0.8 µM (≈ 0.444 µg/mL); in assay [5], 0.8 µM (≈ 0.444 µg/mL).

In the case of `C[C@H]1COC2(CCN(c3nc(=O)c4cc(C(F)(F)F)cc([N+](=O)[O-])c4s3)CC2)O1` [BTZ-043], the MIC in assay [1] turned out to be 0.003 µM (≈ 0.00129 µg/mL); in assay [2], 0.003 µM (≈ 0.00129 µg/mL); in [3] it was 12.5 µM (≈ 5.39 µg/mL); in [4] it was 0.003 µM (≈ 0.00129 µg/mL); in [5], 0.012 µM (≈ 0.00518 µg/mL).

For the compound `NNC(=O)c1ccncc1` [ISONIAZID], the MIC is 0.45 µM (≈ 0.0617 µg/mL) in [1]; over 7.25 µM in assay [2]; 0.22 µM (≈ 0.0302 µg/mL) in assay [3]; 0.22 µM (≈ 0.0302 µg/mL) in assay [4]; 0.45 µM (≈ 0.0617 µg/mL) in assay [5].

`COc1c(N2C[C@@H]3CCCN[C@@H]3C2)c(F)cc2c(=O)c(C(=O)O)cn(C3CC3)c12` [MOXIFLOXACIN]: the MIC stood at 0.16 µM (≈ 0.0642 µg/mL) in assay [2], 0.08 µM (≈ 0.0321 µg/mL) in assay [3] and 0.31 µM (≈ 0.124 µg/mL) in assay [5].

Broadly, the IC50 is the point on the concentration scale where inhibition reaches its midpoint. As to `Cn1cc(C(=O)N2CCC(Nc3cc(=O)[nH]c4ccccc34)CC2)cn1`, the outcome in [6], in assay [7], in [9], in assay [10], in assay [11] and in [12] was inactive. In addition, the result in [13], in [14], in assay [15], in assay [16], in assay [17] and in assay [18] was inactive. Moreover, in [19], the outcome was inactive. It took 140 µM (≈ 49.2 µg/mL) to inhibit growth in [1] (MIC). For the same compound, the IC50 in [8] worked out at 2200 nM.

For `CN(c1cc(=O)[nH]c2ccccc12)C1CCN(C(=O)c2cnn(C)c2Cl)CC1`, the result in [6], in assay [7], in assay [9], in assay [10], in [11] and in assay [12] was inactive. Besides, the outcome in assay [13], in assay [14], in assay [15], in [16], in assay [17] and in assay [18] was inactive. Further, in assay [19], the result was inactive. In [1], this compound had a minimum inhibitory concentration (MIC) of over 250 µM. Moreover, in assay [8], the IC50 came out at 18000 nM.

Turning to `Cn1ncc(C(=O)N2CCC(Nc3cc(=O)[nH]c4cc(F)ccc34)CC2)c1Cl`, the outcome in assay [6], in assay [7], in assay [9], in assay [10], in assay [11] and in assay [12] was inactive. The result in assay [13], in [14], in [15], in assay [16], in [17] and in assay [18] was inactive. Also, in [19], the outcome was inactive. Moreover, the minimal inhibitory concentration (MIC) in assay [1] worked out at 3.1 µM (≈ 1.25 µg/mL). In addition, the IC50 in assay [8] was found to be 7 nM.

Take `Cc1c(C(=O)N2CCC(Nc3cc(=O)[nH]c4ccc(F)cc34)CC2)nnn1C`: the outcome in assay [6], in [7], in assay [9], in assay [10], in assay [11] and in [12] was inactive. The result in [13], in [14], in assay [15], in assay [16], in assay [17] and in assay [18] was inactive. In addition, in assay [19], the outcome was inactive. The minimum inhibitory concentration (MIC) in assay [1] amounted to 3.5 µM (≈ 1.35 µg/mL). For the same compound, the IC50 in assay [8] came to 11 nM.

As for `Cc1c(C(=O)N2CCC(Nc3cc(=O)[nH]c4ccccc34)CC2)cnn1C`, the outcome in assay [6], in assay [7], in assay [9], in [10], in assay [11] and in assay [12] was inactive. Further, the outcome in assay [13], in assay [14], in assay [15], in [16], in [17] and in assay [18] was inactive. In addition, the outcome in assay [19] was inactive. In [1], the minimal inhibitory concentration (MIC) is 6.2 µM (≈ 2.27 µg/mL). Further, the concentration for half-maximal inhibition (IC50) in [8] worked out at 210 nM.

As for `C[C@H]1C[C@H](Nc2cc(=O)[nH]c3cc(F)c(F)cc23)CCN1C(=O)c1cnn(C)c1Cl`, the results for the MIC in assay [1] and in assay [3] were 0.39 µM (≈ 0.17 µg/mL) and 12.5 µM (≈ 5.45 µg/mL), respectively. The values for the IC50 in [8] and in [20] were 21 nM and 1030 nM, respectively. Besides, in assay [21], the fold change (FC) is 47. The outcome in assay [18] was inactive.

`CO[C@H]1/C=C/O[C@@]2(C)Oc3c(C)c(O)c4c(O)c(c(/C=N/N5CCN(C)CC5)c(O)c4c3C2=O)NC(=O)/C(C)=C\C=C\[C@H](C)[C@H](O)[C@@H](C)[C@@H](O)[C@@H](C)[C@H](OC(C)=O)[C@@H]1C` [RIFAMPIN]: the MIC in assay [1] was 0.01 µM (≈ 0.00823 µg/mL); in assay [2], 0.01 µM (≈ 0.00823 µg/mL); in [3], 0.01 µM (≈ 0.00823 µg/mL); in assay [4], 0.004 µM (≈ 0.00329 µg/mL); in assay [5], 0.03 µM (≈ 0.0247 µg/mL).

With `Cn1ncc(C(=O)N2CCC(Nc3cc(=O)[nH]c4c(F)cccc34)CC2)c1Cl`, the outcome in assay [6], in assay [7], in assay [9], in assay [10], in assay [11] and in [12] was inactive. In addition, the result in assay [13], in [14], in assay [15], in assay [16], in [17] and in assay [18] was inactive. The outcome in [19] was inactive. In [1], this compound yielded an MIC of 3.1 µM (≈ 1.25 µg/mL). The IC50 in assay [8] was determined as 11 nM.
